test: Toxicity liver stage against HepG2, at 10uM; assay type: cell-based; set-up: test concentration 10 uM, cell line HepG2-A16-CD81EGFP; conditions: human, HepG2-A16-CD81EGFP cells; read-out: INHIBITION
Summary of the method: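 Uninfected HepG2-A16-CD81EGFP cells, 3 × 10^3 per well, 1536-well, plated on prespotted compound at 10 μM final, parasite-free screening media added to match infected plates; puromycin 10 μM positive, DMSO 0.5% negative; run in parallel with 48 h PbLuc assay at 37 °C, 5% CO2; viability by CellTiter-Glo luminescence, normalized to controls.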

Row | Structure (SMILES) | cytotoxicity at 10 µM [%]
1 | CN(Cc1ccc(CCC(C)(C)O)cc1)Cc1cccc(O)c1 | -7.43
2 | CS(=O)(=O)NCC1CCCCN1C(=O)c1ccsc1 (stereo unspecified) | 0.555
3 | CCN(CC(=O)NC1(C)CCS(=O)(=O)C1)Cc1ccc(OC)c(F)c1 (stereo unspecified) | -9.44
4 | Cc1ccc(OCC(=O)NC2(C#N)CCSCC2)cc1C | 5.7
5 | Cc1ccc(CN2CCN(C3CCCC3)CC2CCO)o1 (stereo unspecified) | -6.05
6 | NC(=O)c1cnc(NCC(=O)NCc2ccccc2)c(Cl)c1 | 3.89
7 | COC(=O)CC(c1ccc(O)c(Cl)c1)c1oc(C)cc(=O)c1O (stereo unspecified) | -8.59
8 | Cc1ccn(C)c(=O)c1NC(=O)N(C)Cc1cccc(OC(C)C)c1 | 2.29
9 | CCC(CC)n1nc(C)cc1NC(=O)CC1CCOCC1 | -2.17
10 | CCN(CC)Cc1nc2c(o1)CN(S(=O)(=O)c1cccs1)C2 | -117
11 | Cc1cccc2c1nc1n2[C@@H](CNC(=O)CCC(=O)O)COC1 | -4.83
12 | Cc1cc(NC(=O)CO)nn1-c1ccc(Cl)cc1Cl | -142
13 | C[C@@H]1CN(C(=O)NC2CC2)C[C@]12CCN(c1ccsc1)C2=O | 0.77
14 | N#Cc1ccc(OCCCN2CCOC(Cn3cncn3)C2)cc1 (stereo unspecified) | -0.0581
15 | CC(C)c1nnc2n1CCN(C(=O)c1ccc3c(c1)COC3)C2 | -6.22
16 | CC(C)N(C)Cc1ncn2c1CN(CC(=O)N(C)C)CCC2 | 7.28
17 | CSCc1cccc(S(=O)(=O)NCCCn2ccnc2)c1 | 4.51
18 | CCNC(=O)NC(=O)CN(CC(C)O)c1ccccc1 (stereo unspecified) | 1.32
19 | NC(=O)C1(Cc2ccc(-c3ccccc3)cc2)CCNC1 (stereo unspecified) | 11.5

Row | Structure (SMILES) | cytotoxicity at 10 µM [%]
20 | COc1c[nH]c(C(=O)Nc2nc(C)cs2)cc1=O | -44.4
21 | CCOC(=O)N1CCC(Oc2ccc(C(F)(F)F)cn2)CC1 | 7.5
22 | Cn1cc([C@@H]2CN(S(=O)(=O)c3cccnc3)C[C@H]2N)c2ccncc21 | -0.57
23 | Cc1ccsc1CN(C)Cc1nc2c(cnn2C)c(=O)[nH]1 | -0.575
24 | c1cnc(NCc2nnn3c2CN(Cc2ccsc2)CCC3)nc1 | 10.8
25 | NC(=O)C1CCN(C(=O)c2cc(S(=O)(=O)N3CCCC3)cs2)CC1 | -43.9
26 | CC(C)(C)c1ccn(C2(C(=O)O)CCN(c3ccncc3F)CC2)n1 | -0.423
27 | O=C(c1cnc(-c2ccco2)s1)N1CCCC1Cn1cccn1 (stereo unspecified) | -1.08
28 | COC[C@@]12CCC[C@@H]1CN(C(=O)Cc1ccccn1)C2 | -96.7
29 | COc1cc(C(=O)N(Cc2cnn(C)c2)C(C)C)ccc1OC(C)C | -6.02
30 | COc1ccc(C(O)CNC(=O)Cn2ccc(=O)n(C)c2=O)cc1 (stereo unspecified) | 6.45
31 | Cn1cc(CN2CCc3c(cnc(-c4ccccc4)c3C(=O)O)C2)cn1 | 4.2
32 | COc1ccc(CCN)cc1-c1ccc(C(N)=O)cc1 | 3.23
33 | COc1cc(C2(C(=O)N3CCCC(n4cncn4)C3)CC2)ccc1C (stereo unspecified) | -6.16
34 | O=C(NCc1ccco1)[C@H]1CC[C@@H]2[C@@H](CCN2C2CCC2)O1 | 6.47
35 | Cc1ccc2c(c1)C1(CCNCC1)CN2C(=O)C(C)C | -77
36 | Cc1csc(C2CCCCN2C(=O)c2cc(C3CC3)[nH]n2)n1 (stereo unspecified) | -11.6
37 | Cc1cccc(NC(=O)N2CCCn3cnc(CN(C)C(C)C)c3C2)c1 | 8.18
38 | CC(CCc1ccc(F)c(F)c1)NS(=O)(=O)Cc1ccon1 (stereo unspecified) | -7.97

Row | Structure (SMILES) | cytotoxicity at 10 µM [%]
39 | COCC(=O)Nc1ccc(N2CCC(OC)CC2)c(C(F)(F)F)c1 | -0.0399
40 | c1cnn(CCCO[C@@H]2CN(C3CCOCC3)[C@@H]3CCCO[C@@H]32)c1 | 4.56
41 | CC(=O)NCCNC(=O)CN1CCOC(Cn2cccn2)C1 (stereo unspecified) | -7.6
42 | CCc1nc2n(n1)CC(NCc1nc(C)c(C)o1)CC2 (stereo unspecified) | -11
43 | Cc1nc([C@@H]2C[C@@H]3CCN(Cc4cnn(C)c4)C[C@H]3O2)sc1C | -3.49
44 | CCN(C(=O)C1CC1)C(c1cccnc1)c1ccc2c(c1)CCO2 (stereo unspecified) | 1.46
45 | CC(=O)N1CCO[C@@H]2CN(C(=O)NCc3ccccc3)CC[C@@H]2C1 | -97.7
46 | Cc1ccccc1CS(=O)(=O)CC(=O)NC1CCCCNC1=O (stereo unspecified) | -7.23
47 | COCC1CN(Cc2ccc(C)o2)Cc2ncn(CC3CC3)c21 (stereo unspecified) | -11
48 | CCc1noc(C(C)N2CCN(S(=O)(=O)N3CCCC3)CC2)n1 (stereo unspecified) | -0.252
49 | Cc1ccc(C(=O)N2CCCC(NC(=O)C(C)C)C2)c(O)c1 (stereo unspecified) | -7.84
50 | O=C1CSC(c2ccc(O)cc2)c2sccc2N1 (stereo unspecified) | 5.31
51 | Cc1cccnc1N1CCN(C(=O)CCc2cn3ccccc3n2)CC1 | -6.21
52 | CCS(=O)(=O)N(C)C1CCN(c2cccc(F)c2C(C)=O)CC1 | 9.61
53 | CCOc1nn(CC)cc1-c1nnc(SCc2cccnc2)n1C | 5.97
54 | O=C(C1CCC1)N1CCN(Cc2cccnc2)[C@H]2CS(=O)(=O)C[C@H]21 | 1.02
55 | CCC(CO)N(C/C(C)=C/c1ccco1)Cc1ccsc1 (stereo unspecified) | 1.12
56 | Cc1noc(C(C)Nc2ccc3c(c2)CCC3)n1 (stereo unspecified) | 1.84

Source: ChEMBL document CHEMBL4513216, “Probing the Open Global Health Chemical Diversity Library for Multistage-Active Starting Points for Next-Generation Antimalarials” (ACS Infect Dis, 2020)
